ChEMBL document CHEMBL1124681, “Studies on hindered phenols and analogues. 1. Hypolipidemic and hypoglycemic agents with ability to inhibit lipid peroxidation” (J Med Chem, 1989)
In brackets after ≈: the same amount, converted by molar mass. Several values for one entry are separate records, joined by “and”; a condition that tells them apart may be missing. Equal values may be shown once.

Columns and labels:
Rattus norvegicus [1] = species: Rattus norvegicus; assay: In vitro inhibitory activity against rat microsomal lipid peroxidation (m-LPO); assay type: functional
Method in brief: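 Lipid peroxidation used rat liver microsomes driven by ferrous sulfate/cysteine, per the Malvy et al. approach. IC50 is given in µg/mL.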

Mus musculus [2] = assay: In vivo activity against hypocholesterol (CHOL) by using Alloxan-induced hyperlipoperoxidemia method in BALB/c mice after peroral administration at 100 mg/Kg dose; assay type: functional
Method in brief: (§1)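 Male BALB/c mice, 8 weeks old, were fasted 18 h and then given alloxan 75 mg/kg iv. Compound was dosed orally 30 min before and 24 and 30 h after alloxan. Cervical blood was taken at 48 h, diluted in saline and centrifuged. Serum LPO was measured by TBA method; cholesterol and TG by enzymatic kits. Values are % decrease versus alloxan controls without compound.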

Mus musculus [3] = assay: (§2) In vivo activity against triglycerides (TG) by using Alloxan-induced hyperlipoperoxidemia method in BALB/c mice after peroral administration at 100 mg/Kg dose; assay type: functional; method in brief: as §1
Mus musculus [4] = assay: In vivo activity against serum lipid peroxidation level (s-LPO) by using Alloxan-induced hyperlipoperoxidemia method in BALB/c mice after peroral administration at 100 mg/Kg dose; assay type: functional; method in brief: as §1
Rattus norvegicus [5] = assay: Hypotriglyceridemic activity of Wistar-Imamichi rats in 6 animals at 300 mg/kg dose
Rattus norvegicus [6] = species: Rattus norvegicus; assay: liver weight in Wistar-Imamichi rats at 0.2% in the diet for 7 days in 6 rats; conditions: dose 0.2% in diet
Rattus norvegicus [7] = species: Rattus norvegicus; assay: Inhibitory activity on peroxidation by a relative peroxide value(POV) to vitamin E by using ethyl linoleate; assay type: functional
Method in brief: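 Peroxide formed was titrated with 0.01 N Na2S2O3 after adding water. The peroxide value was expressed relative to vitamin E.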

Mus musculus [8] = assay: In vivo activity against serum lipid peroxidation level (s-LPO) by using Alloxan-induced hyperlipoperoxidemia method in BALB/c mice after peroral administration at 100 mg/kg dose; assay type: functional; conditions: route oral; method in brief: as §1
Rattus norvegicus [9] = assay: Liver weight in Wistar-Imamichi rats at 200 mg/Kg dose in 12 rats; assay type: functional
Mus musculus [10] = assay: In vivo activity against triglycerides (TG) by using Alloxan-induced hyperlipoperoxidemia method in BALB/c mice after peroral administration at 200 mg/Kg dose; assay type: functional; method in brief: as §1
Mus musculus [11] = assay: In vivo activity against hypocholesterol (CHOL) by using Alloxan-induced hyperlipoperoxidemia method in BALB/c mice after peroral administration at 300 mg/Kg dose; assay type: functional; method in brief: as §1
Mus musculus [12] = assay: In vivo activity against triglycerides (TG) by using Alloxan-induced hyperlipoperoxidemia method in BALB/c mice after peroral administration at 300 mg/Kg dose; assay type: functional; method in brief: as §1
Mus musculus [13] = assay: In vivo activity against serum lipid peroxidation level (s-LPO) by using Alloxan-induced hyperlipoperoxidemia method in BALB/c mice after peroral administration at 200 mg/Kg dose; assay type: functional; method in brief: as §1
Mus musculus [14] = assay: In vivo activity against serum lipid peroxidation level (s-LPO) by using Alloxan-induced hyperlipoperoxidemia method in BALB/c mice after peroral administration at 300 mg/Kg dose; assay type: functional; method in brief: as §1
Mus musculus [15] = assay: In vivo activity against hypocholesterol (CHOL) by using Alloxan-induced hyperlipoperoxidemia method in BALB/c mice after peroral administration at 200 mg/Kg dose; assay type: functional; method in brief: as §1
Mus musculus [16] = assay: In vivo activity against serum lipid peroxidation level (s-LPO) by using Alloxan-induced hyperlipoperoxidemia method in BALB/c mice after peroral administration at 50 mg/Kg dose; assay type: functional; method in brief: as §1
Rattus norvegicus [17] = species: Rattus norvegicus; assay: Hypotriglyceridemic activity of Wistar-Imamichi rats in 12 animals
Mus musculus [18] = assay: In vivo activity against triglycerides (TG) by Alloxan-induced hyperlipoperoxidemia method in BALB/c mice after peroral administration at 50 mg/Kg dose; assay type: functional; method in brief: as §1
Mus musculus [19] = assay: Hypoglycemic activity at dose 50 mg/Kg in KK-mice after peroral administration; assay type: functional
Method in brief: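 Male KK-mice, a genetically diabetic NIDDM model, were housed singly from 8 weeks of age and used at about 4-5 months once body weight exceeded 40 g. Compound was suspended in 0.5% carboxymethylcellulose saline and dosed orally 18 h before tail-vein blood sampling into heparinized tubes. Plasma glucose was measured with a glucose analyzer. Values are % decrease versus vehicle-dosed controls run simultaneously.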

Mus musculus [20] = assay: In vivo activity against serum lipid peroxidation level (s-LPO) by using Alloxan-induced hyperlipoperoxidemia method in BALB/c mice after peroral administration at 300 mg/kg dose; assay type: functional; conditions: route oral; method in brief: as §1
Mus musculus [21] = assay: In vivo activity against triglycerides (TG) by using Alloxan-induced hyperlipoperoxidemia method in BALB/c mice after peroral administration at 300 mg/kg dose; assay type: functional; conditions: route oral; method in brief: as §1
Mus musculus [22] = assay: In vivo activity against hypocholesterol (CHOL) by using Alloxan-induced hyperlipoperoxidemia method in BALB/c mice after peroral administration at 100 mg/kg dose; assay type: functional; conditions: route oral; method in brief: as §1
Mus musculus [23] = assay: In vivo activity against triglycerides (TG) by using Alloxan-induced hyperlipoperoxidemia method in BALB/c mice after peroral administration at 10 mg/Kg dose; assay type: functional; method in brief: as §1
Mus musculus [24] = assay: In vivo activity against serum lipid peroxidation level (s-LPO) by using Alloxan-induced hyperlipoperoxidemia method in BALB/c mice after peroral administration at 10 mg/Kg dose; assay type: functional; method in brief: as §1
Mus musculus [25] = assay: In vivo activity against hypocholesterol (CHOL) by using Alloxan-induced hyperlipoperoxidemia method in BALB/c mice after peroral administration at 10 mg/Kg dose; assay type: functional; method in brief: as §1
Mus musculus [26] = assay: In vivo activity against hypocholesterol (CHOL) by Alloxan-induced hyperlipoperoxidemia method in BALB/c mice after peroral administration at 50 mg/Kg dose; assay type: functional; method in brief: as §1
Mus musculus [27] = assay: as §2; assay type: functional; method in brief: as §1; remark: listed apart in the source

| SMILES | IC50 (Rattus norvegicus [1]) | Decrease (Mus musculus [2]) | Decrease (Mus musculus [3]) | Decrease (Mus musculus [4]) | also measured |
| --- | --- | --- | --- | --- | --- |
| CCCC(=O)Oc1c(C)c(C)c2c(c1C)CCC(C)(COc1ccc(CC3SC(=O)NC3=O)cc1)O2 (configuration not stated) | < 0.1 µg/mL | – | – | – | – |
| CC1(CCOc2ccc(CC3SC(=O)NC3=O)cc2)CCc2cc(O)c(C(C)(C)C)cc2O1 (configuration not stated) | 0.1 µg/mL (≈ 0.213 µM) | – | – | – | – |
| CCC1(COc2ccc(CC3SC(=O)NC3=O)cc2)CCc2c(C)c(O)c(C)c(C)c2O1 (configuration not stated) | 0.1 µg/mL (≈ 0.22 µM) | 19.5% | 14% | 17.6% | – |
| Cc1cc(OCCCC(C)(C)CO)c(C)c(C)c1O | 0.1 µg/mL (≈ 0.375 µM) | – | – | – | Decrease (Rattus norvegicus [5]): 57.3%; Increase (Rattus norvegicus [6]): 23.9%; Relative peroxidation (Rattus norvegicus [7]): 0.42; Decrease (Mus musculus [8]): 27.4% |
| CC(C)(Sc1cc(C(C)(C)C)c(O)c(C(C)(C)C)c1)Sc1cc(C(C)(C)C)c(O)c(C(C)(C)C)c1 [PROBUCOL] | > 1 µg/mL | -1.1% | -5.3% | 5.8% | Increase (Rattus norvegicus [9]): 0.2%; Decrease (Mus musculus [10]): -25.2%; Decrease (Mus musculus [11]): 0.8%; Decrease (Mus musculus [12]): -3%; Decrease (Mus musculus [13]): -22.1%; Decrease (Mus musculus [14]): 6.1%; Decrease (Mus musculus [15]): -9.7% |
| Cc1cc(C(C)(C)C)c(O)c(C(C)(C)C)c1 [BUTYLATED HYDROXYTOLUENE] | 0.1 µg/mL (≈ 0.454 µM) | – | – | – | – |
| Cc1c(C)c2c(c(C)c1O)CCC(C)(COc1ccc(CC3SC(N)=NC3=O)cc1)O2 (configuration not stated) | < 0.1 µg/mL | 7.2% | 16.8% | 11.9% | – |
| CCCC1Oc2c(C)c(C)c(O)c(C)c2S1 (configuration not stated) | < 0.1 µg/mL | – | – | – | – |
| CC(=O)Oc1cc2c(cc1C)OC(C)(COc1ccc(CC3SC(N)=NC3=O)cc1)CC2 (configuration not stated) | 0.3 µg/mL (≈ 0.66 µM) | – | – | – | – |
| COc1c(OC(C)=O)c(C)c2c(c1OC)OC(C)(CCOc1ccc(CC3SC(N)=NC3=O)cc1)CC2 (configuration not stated) | 0.3 µg/mL (≈ 0.568 µM) | – | – | – | – |
| CCOC(=O)C(C)(C)Oc1ccc(Cl)cc1 [CLOFIBRATE] | > 1 µg/mL | 5.9% | 19.6% | 26.6% | Increase (Rattus norvegicus [9]): 37.2%; Decrease (Mus musculus [16]): 2.8%; Decrease (Mus musculus [11]): 6.8%; Decrease (Mus musculus [12]): 22.8%; Decrease (Rattus norvegicus [17]): 37.6%; Decrease (Mus musculus [18]): 1.1%; Decrease (Mus musculus [14]): 37.6% |
| Cc1cc(OCCCCCCCC(C)(C)CO)c(C)c(C)c1O | < 0.1 µg/mL | – | – | – | – |
| Cc1c(C)c2c(c(C)c1OC(=O)c1ccccc1)CCC(C)(COc1ccc(CC3SC(=O)NC3=O)cc1)O2 (configuration not stated) | 0.1 µg/mL (≈ 0.183 µM) | – | – | – | – |
| CC1(COc2ccc(CC3SC(=O)NC3=O)cc2)CCc2cc(O)c(C(C)(C)C)cc2O1 (configuration not stated) | < 0.1 µg/mL | 5.6% | -48.6% | 16.1% | Decrease (Mus musculus [19]): 28.5% |
| Cc1c(C)c2c(c(C)c1O)CCC(C)(COc1ccc(CC(Cl)C(=O)O)cc1)O2 (configuration not stated) | 0.1 µg/mL (≈ 0.239 µM) | 14.9% | 33.9% | 46.3% | – |
| CC(=O)Oc1cc2c(cc1C(C)(C)C)OC(C)(CCOc1ccc(CC3SC(N)=NC3=O)cc1)CC2 (configuration not stated) | 0.1 µg/mL (≈ 0.196 µM) | – | – | – | – |
| Cc1ccc(C)c(OCCCC(C)(C)C(=O)O)c1 [GEMFIBROZIL] | > 1 µg/mL | – | – | – | Decrease (Mus musculus [20]): 20.5%; Decrease (Mus musculus [21]): 12.3% and 15.9%; Decrease (Mus musculus [22]): 3.2%; Decrease (Rattus norvegicus [17]): 39.4%; Decrease (Mus musculus [8]): 12.3% |
| Cc1c(C)c2c(c(C)c1O)SCO2 | < 0.1 µg/mL | – | – | – | – |
| Cc1c(C)c2c(c(C)c1OC(=O)c1cccnc1)CCC(C)(COc1ccc(CC3SC(=O)NC3=O)cc1)O2 (configuration not stated) | < 0.1 µg/mL | – | – | – | – |
| Cc1cc(OCCCC(C)(C)C(=O)O)c(C)c(C)c1O | > 1 µg/mL | – | – | – | Relative peroxidation (Rattus norvegicus [7]): 0.71 |
| CC(=O)Oc1c(C)c(C)c2c(c1C)CCC(C)(CCC[C@H](C)CCC[C@H](C)CCCC(C)C)O2 (some centres not stated) [TOCOPHEROL ACETATE] | > 1 µg/mL | 10.7% | 27.3% | 46.1% | Decrease (Mus musculus [23]): 36.5%; Decrease (Mus musculus [24]): 23.5%; Decrease (Mus musculus [25]): 20.4%; Decrease (Mus musculus [26]): 8.3%; Decrease (Mus musculus [16]): 27.9%; Decrease (Mus musculus [11]): 9.1%; Decrease (Mus musculus [12]): 16.1%; Decrease (Mus musculus [18]): 5.2%; Decrease (Mus musculus [14]): 56.6% |
| Cc1c(C)c2c(c(C)c1O)SC(C)O2 (configuration not stated) | < 0.1 µg/mL | – | – | – | – |
| COc1c(O)c(C)c2c(c1OC)OC(C)(CCOc1ccc(CC3SC(=O)NC3=O)cc1)CC2 (configuration not stated) | 0.3 µg/mL (≈ 0.615 µM) | – | – | – | – |
| Cc1c(C)c2c(c(C)c1O)CCC(COc1ccc(CC3SC(=O)NC3=O)cc1)(CC(C)C)O2 (configuration not stated) | 0.1 µg/mL (≈ 0.207 µM) | 12.1% | 11.9% | 1.5% | – |
| CC(=O)Oc1c(C)c(C)c2c(c1C)CCC(C)(COc1ccc(CC3SC(=O)NC3=O)cc1)O2 (configuration not stated) | < 0.1 µg/mL | 4% | -4% | 6.7% | Decrease (Mus musculus [19]): 2.6% |
| CC1(COc2ccc(CC3SC(=O)NC3=O)cc2)CCCCC1 (configuration not stated) [CIGLITAZONE] | > 1 µg/mL | 10.8% | 7.9% | 18.7% | – |
| Cc1c(C)c2c(c(C)c1O)CCC(C)(CCOc1ccc(CC3SC(=O)NC3=O)cc1)O2 (configuration not stated) | < 0.1 µg/mL | – | – | – | – |
| Cc1c(C)c2c(c(C)c1O)CCC(COc1ccc(CC3SC(=O)NC3=O)cc1)O2 (configuration not stated) | < 0.1 µg/mL | – | – | – | – |
| Cc1c(C)c2c(c(C)c1O)CCC(C)(COc1ccc(CC3SC(=O)NC3=O)cc1)O2 (configuration not stated) [TROGLITAZONE] | 0.1 µg/mL (≈ 0.226 µM) | – | 57.5% | 54.3% | Decrease (Mus musculus [27]): 57.5%; Decrease (Mus musculus [26]): 19.7%; Decrease (Mus musculus [16]): 36%; Decrease (Mus musculus [18]): 31.9%; Decrease (Mus musculus [19]): 38.5% |
| Cc1cc2c(cc1O)CCC(C)(COc1ccc(CC3SC(=O)NC3=O)cc1)O2 (configuration not stated) | 0.3 µg/mL (≈ 0.726 µM) | – | – | – | – |
